Calls of active or inactive are those of the source. The calls are words filed in the database; no cut-off is given here.
Columns and labels:
A549 [1] = experiment: Cell cycle arrest in human A549 cells assessed as accumulation at G0/G1 phase at 10 uM after 36 hrs using propidium iodide staining by flow cytometry analysis (reference value: 53.1 +/- 1.2%); assay type: functional
A549 [2] = experiment: Cell cycle arrest in human A549 cells assessed as accumulation at G2/M phase at 10 uM after 24 hrs using propidium iodide staining by flow cytometry analysis (reference value: 35.2 +/- 2.3%); assay type: functional
A549 [3] = experiment: Induction of apoptosis in human A549 cells assessed as induction of ROS production at 10 uM after 5 hrs using DCF-DA staining by flow cytometry analysis in presence of Tiron; assay type: functional, cell-based
How it was run: (§1)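 Cells pretreated 1 h with or without 1 mM Tiron, then 10 μM for 1, 3 or 5 h; intracellular ROS read by DCF-DA flow cytometry; mean ± SEM of three independent determinations versus vehicle.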

A549 [4] = experiment: Induction of apoptosis in human A549 cells assessed as induction of ROS production after 12 hrs using DCF-DA staining by flow cytometry analysis; assay type: functional, cell-based
How it was run: (§2)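 Intracellular ROS in A549 cells after 12 h at 1, 3, 10, 30 μM, with 5 mM H2O2 as reference, measured by flow cytometry with DCF-DA probe; fold fluorescence over vehicle control; mean ± SEM, three independent determinations.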

A549 [5] = experiment: Induction of apoptosis in human A549 cells assessed as DNA level after 24 to 48 hrs using propidium iodide staining by flow cytometry analysis; assay type: functional, cell-based
How it was run: (§3)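 A549 cells treated at 3, 10 or 30 μM for 24, 36 or 48 h, fixed, stained with propidium iodide; hypodiploid apoptotic fraction counted by FACScan flow cytometry; mean ± SEM of three determinations versus vehicle control.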

A549 [6] = experiment: Induction of apoptosis in human A549 cells assessed as proteolytic cleavage of inactive procaspase-8, 9, and 3 into active caspase-8, 9, and 3 at 10 uM by Western blot analysis; assay type: functional, cell-based; settings: TDE = time-dependent effect
How it was run: (§4)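 A549 cells given 10 μM for 6, 12, 24, 36 h; lysates blotted (40 μg protein, SDS-PAGE, PVDF) for caspase-3/-8/-9, PARP, survivin, Bad, Bcl-xL; ECL detection; survivin bands quantified densitometrically; three independent experiments.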

A549 [7] = experiment: Cell cycle arrest in human A549 cells assessed as accumulation at sub-G1 phase at 10 uM after 36 hrs using propidium iodide staining by flow cytometry analysis (reference value: 1.7 +/- 0.4%); assay type: functional
A549 [8] = experiment: Induction of apoptosis in human A549 cells assessed as increase in expression of LC3-II at 10 uM by Western blot analysis; assay type: functional, cell-based; settings: TDE = time-dependent effect
How it was run: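 A549 cells with or without 10 μM for 6, 12, 24, 36 h; LC3 detected by Western blot with ECL; LC3 II band quantified by image analysis; three independent experiments.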

A549 [9] = experiment: Cell cycle arrest in human A549 cells assessed as accumulation at G2/M phase at 10 uM after 36 hrs using propidium iodide staining by flow cytometry analysis (reference value: 35.8 +/- 1.8%); assay type: functional
A549 [10] = experiment: Induction of apoptosis in human A549 cells assessed as induction of ROS production at 10 uM after 12 hrs using DCF-DA staining by flow cytometry analysis relative to control; assay type: functional; how it was run: as §2
A549 [11] = experiment: Cell cycle arrest in human A549 cells assessed as accumulation at G2/M phase at 10 uM after 48 hrs using propidium iodide staining by flow cytometry analysis (reference value: 31.9 +/- 1.4%); assay type: functional
A549 [12] = experiment: Induction of apoptosis in human A549 cells assessed as induction of ROS production at 3 uM after 12 hrs using DCF-DA staining by flow cytometry analysis relative to control; assay type: functional; how it was run: as §2
[13] = Cytotoxicity against human HT1080 cells after 48 hrs by SRB assay; settings: HT-1080, 48 h
A549 [14] = experiment: Cell cycle arrest in human A549 cells assessed as accumulation at G0/G1 phase at 10 uM after 24 hrs using propidium iodide staining by flow cytometry analysis (reference value: 51 +/- 1.1%); assay type: functional
A549 [15] = experiment: Induction of apoptosis in human A549 cells assessed as reduction of survivin expression at 10 uM by Western blot analysis; assay type: functional, cell-based; settings: TDE = time-dependent effect; how it was run: as §4
A549 [16] = experiment: Induction of apoptosis in human A549 cells assessed as induction of ROS production at 1 uM after 12 hrs using DCF-DA staining by flow cytometry analysis relative to control; assay type: functional; how it was run: as §2
A549 [17] = experiment: Induction of apoptosis in human A549 cells assessed as induction of cleaved PARP protein expression at 10 uM after 26 to 36 hrs by Western blot analysis; assay type: functional, cell-based; settings: in the assay text read “24 to 36 hrs” for “26 to 36 hrs”; how it was run: as §4
A549 [18] = experiment: Cytotoxicity against human A549 cells after 48 hrs by MTT assay; assay type: functional, cell-based
How it was run: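 Viability of A549 cells measured by mitochondrial MTT reduction after 24 and 48 h incubation with indicated concentrations; IC50 at 48 h; mean ± SEM of three determinations, each in triplicate.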

[19] = Cytotoxicity against human HuH7 cells after 48 hrs by SRB assay; settings: Huh-7, 48 h
A549 [20] = experiment: Induction of apoptosis in human A549 cells assessed as downregulation of cyclin D1, cyclin E, Cdk 2, and Cdk 4 protein levels at 10 uM after 6 to 36 hrs by Western blot analysis; assay type: functional, cell-based
How it was run: (§5)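 A549 lysates after 10 μM for 6, 12, 24, 36 h, or 1, 3, 10 μM for 24 h; 40 μg protein on 8–12% SDS gels, PVDF transfer, primary antibodies 1 h at room temperature, ECL detection; three independent experiments.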

A549 [21] = experiment: Cell cycle arrest in human A549 cells assessed as accumulation at S phase at 10 uM after 24 hrs using propidium iodide staining by flow cytometry analysis (reference value: 12 +/- 1.4%); assay type: functional
A549 [22] = experiment: Cell cycle arrest in human A549 cells assessed as accumulation at S phase at 10 uM after 36 hrs using propidium iodide staining by flow cytometry analysis (reference value: 9.6 +/- 0.9%); assay type: functional
A549 [23] = experiment: Induction of apoptosis in human A549 cells assessed as loss of mitochondrial membrane potential at 10 to 30 uM after 12 to 24 hrs by flow cytometry analysis; assay type: functional, cell-based
How it was run: (§6)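 A549 cells treated 12 and 24 h, stained with rhodamine 123 for 30 min at 37 °C; mean fluorescence by FACScan flow cytometry; CCCP (50 μM) used as depolarising control; mean ± SEM of three independent determinations.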

A549 [24] = experiment: Induction of apoptosis in human A549 cells assessed as downregulation of cyclin D1, cyclin E, Cdk 2, and Cdk 4 protein levels after 24 hrs by Western blot analysis; assay type: functional, cell-based; how it was run: as §5
A549 [25] = experiment: Cell cycle arrest in human A549 cells assessed as accumulation at sub-G1 phase at 10 uM after 48 hrs using propidium iodide staining by flow cytometry analysis (reference value: 1.5 +/- 0.1%); assay type: functional
A549 [26] = experiment: Induction of apoptosis in human A549 cells assessed as induction of ROS production at 10 uM using DCF-DA staining by flow cytometry analysis relative to control; assay type: functional, cell-based; settings: TDE = time-dependent effect; how it was run: as §1
A549 [27] = experiment: Cytotoxicity against human A549 cells after 48 hrs by SRB assay; assay type: functional, cell-based
How it was run: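 A549 cells exposed to a range of concentrations for 48 h, fixed and stained with sulforhodamine B to measure cell number; IC50 from three independent determinations, mean ± SEM.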

A549 [28] = experiment: Induction of apoptosis in human A549 cells assessed as reduction of Bad proteins expression at 10 uM after 6 to 36 hrs by Western blot analysis; assay type: functional, cell-based; how it was run: as §4
SW1353 = experiment: Cytotoxicity against human SW1353 cells after 48 hrs by SRB assay; settings: SW1353, 48 h
A549 [29] = experiment: Induction of apoptosis in human A549 cells assessed as loss of mitochondrial membrane potential at 50 uM after 12 to 24 hrs by flow cytometry analysis; assay type: functional, cell-based; how it was run: as §6
A549 [30] = experiment: Induction of apoptosis in human A549 cells assessed as DNA level at 3 to 30 uM using propidium iodide staining by flow cytometry analysis; assay type: functional, cell-based; settings: TDE = time-dependent effect; how it was run: as §3
A549 [31] = experiment: Cell cycle arrest in human A549 cells assessed as accumulation at S phase at 10 uM after 48 hrs using propidium iodide staining by flow cytometry analysis (reference value: 9.5 +/- 0.7%); assay type: functional
A549 [32] = experiment: Cell cycle arrest in human A549 cells assessed as accumulation at G0/G1 phase at 10 uM after 48 hrs using propidium iodide staining by flow cytometry analysis (reference value: 57.3 +/- 0.9%); assay type: functional
A549 [33] = experiment: Induction of apoptosis in human A549 cells assessed as induction of ROS production at 5 mM after 12 hrs using DCF-DA staining by flow cytometry analysis relative to control; assay type: functional; how it was run: as §2
Caco-2 = experiment: Cytotoxicity against human Caco2 cells after 48 hrs by SRB assay; settings: Caco-2, 48 h
A549 [34] = experiment: Induction of apoptosis in human A549 cells assessed as induction of ROS production at 30 uM after 12 hrs using DCF-DA staining by flow cytometry analysis relative to control; assay type: functional; how it was run: as §2
A549 [35] = experiment: Cell cycle arrest in human A549 cells assessed as accumulation at sub-G1 phase at 10 uM after 24 hrs using propidium iodide staining by flow cytometry analysis (reference value: 2 +/- 0.3%); assay type: functional
A549 [36] = experiment: Induction of apoptosis in human A549 cells assessed as reduction of Bcl-xL expression at 10 uM after 6 to 36 hrs by Western blot analysis; assay type: functional, cell-based; how it was run: as §4
[37] = Cytotoxicity against human Hep3B cells after 48 hrs by SRB assay
A549 [38] = experiment: Induction of apoptosis in human A549 cells assessed as hypodiploid DNA content at 10 to 20 uM after 48 hrs by flow cytometry analysis in presence of Z-VAD-fmk; assay type: functional, cell-based
How it was run: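 Cells preincubated 2 h with or without 50 μM Z-VAD-fmk, then exposed to indicated concentrations for 48 h; hypodiploid DNA content read by flow cytometry; mean ± SEM of three independent determinations.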

CC1CC(=O)c2c(cc3c(-c4c(O)cc(O)c5c(O)c6c(cc45)OC(C)CC6=O)c(O)cc(O)c3c2O)O1 (configuration not stated) [CEPHALOCHROMIN]
Activity (A549 [1]): 53.7%
Activity (A549 [2]): 32.7%
Activity (A549 [3]): inactive
Activity (A549 [4]): Dose-dependent effect
Activity (A549 [5]): Dose-dependent effect
Activity (A549 [6]): tde
Activity (A549 [7]): 9.8%
Activity (A549 [8]): tde
Activity (A549 [9]): 32.3%
fold change (FC) (A549 [10]): 2.87
Activity (A549 [11]): 27.9%
fold change (FC) (A549 [12]): 1.89
IC50 [13]: 4.98 µM
Activity (A549 [14]): 59.6%
Activity (A549 [15]): tde
fold change (FC) (A549 [16]): 1.24
Activity (A549 [17]): Active
Activity (A549 [18]): Dose-dependent effect
IC50 (A549 [18]; A549, 48 h): 5.22 µM
IC50 [19]: 4.64 µM
Activity (A549 [20]): Active
Activity (A549 [21]): 3.9%
Activity (A549 [22]): 4.2%
Activity (A549 [23]): Active
Activity (A549 [24]): Dose-dependent effect
Activity (A549 [25]): 15.5%
Activity (A549 [26]): tde
Activity (A549 [27]): Dose-dependent effect
IC50 (A549 [27]; A549, 48 h): 2.72 µM
Activity (A549 [28]): inactive
IC50 (SW1353): 3.54 µM
Activity (A549 [29]): Active
Activity (A549 [30]): tde
Activity (A549 [31]): 4.4%
Activity (A549 [32]): 52.1%
fold change (FC) (A549 [33]): 7.2
IC50 (Caco-2): 12.4 µM
fold change (FC) (A549 [34]): 4.65
Activity (A549 [35]): 3.8%
Activity (A549 [36]): Active
IC50 [37]: 14.3 µM
Activity (A549 [38]): inactive
